Compounds with a hit are over-represented: about 4.6% of the library has one in this group of screens.
Rtt109 Vps75 = inhibitors of Candida albicans Rtt109/Vps75 histone acetyltransferase; Q5AAJ8; purified Rtt109/Vps75, ThioGlo CoA-SH fluorescence, 4 h; inhibition, % at 34.9 µM; hit rate 0.16% among 330,000;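 active = inhibition of at least 50% in every replicate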
UCH37 DUB inh = blocks the human deubiquitinase UCH37. inhibition, % (concentration not given with the values). purified proteasome/UCH37, Ub-AMC cleavage fluorescence. hit rate 0.33% among 330,000;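 active = mean inhibition over replicate wells above about 20%, limit read from the data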
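Reagent: Ub-AMC substrate; assay system: Proteasome-associated human UCH37 deubiquitinase; controls: no-proteasome and no-compound wells; read-out: % inhibition of Ub-AMC cleavage fluorescence; timing: 30 min preincubation with enzyme, 25 min cleavage at room temperature; signal: AMC fluorescence from Ub-AMC cleavage, excitation 355 nm, emission 460 nm; buffer or medium: Tris-HCl pH 7.4 plus ovalbumin, ATP-MgCl2, DTT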
FAS TE block = inhibitors of human fatty acid synthase thioesterase domain. recombinant FAS-TE, OMFH fluorogenic substrate, fluorescence endpoint. inhibition, % at 15 µM. hit rate 0.67% among 360,000. AID 602261;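 active = compounds whose normalised, plate-corrected inhibition of enzyme fluorescence in the single-dose primary screen is 50% or more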
PfM18AAP inh-1 = PfM18AAP enzyme inhibition. recombinant PfM18AAP, H-Glu-NHMec fluorogenic cleavage. inhibition, % at 7.35 µM. hit rate 1.2% among 290,000. AID 1822;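 active = inhibition above the campaign mean inhibition over all tested compounds plus 3 SD, cut at about 28% in these data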
HDAC3 inhib = human HDAC3 inhibition | hit rate 0.15% among 320,000 | recombinant HDAC3, fluorogenic peptide/trypsin coupled, fluorescence | O15379 | inhibition, % at 8.3 µM; in the data active = inhibition above about 26%, passing the limit was not always enough
Target sequence (O15379 whole entry, looked up): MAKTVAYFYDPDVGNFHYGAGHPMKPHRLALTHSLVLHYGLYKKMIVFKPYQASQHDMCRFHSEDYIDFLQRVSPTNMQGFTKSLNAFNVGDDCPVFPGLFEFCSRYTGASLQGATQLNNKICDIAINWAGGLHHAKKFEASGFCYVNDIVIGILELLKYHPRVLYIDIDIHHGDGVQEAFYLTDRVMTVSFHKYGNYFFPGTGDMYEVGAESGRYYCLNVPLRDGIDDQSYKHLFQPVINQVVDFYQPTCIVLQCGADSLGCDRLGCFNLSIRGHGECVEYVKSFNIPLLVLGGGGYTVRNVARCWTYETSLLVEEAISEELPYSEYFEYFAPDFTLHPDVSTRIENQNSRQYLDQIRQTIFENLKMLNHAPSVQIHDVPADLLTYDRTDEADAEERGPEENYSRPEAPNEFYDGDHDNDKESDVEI
ALR inh = human ALR oxidase inhibition via reduced H2O2; P55789; purified ALR, DTT oxidation, H2O2 HRP-luminol luminescence; inhibition, % (test concentration not listed); hit rate 3.8% among 290,000; AID 485317;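 active = mean replicate inhibition above about 79%, with every replicate also reaching it, limit read from the data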
Target sequence (P55789 whole entry, looked up): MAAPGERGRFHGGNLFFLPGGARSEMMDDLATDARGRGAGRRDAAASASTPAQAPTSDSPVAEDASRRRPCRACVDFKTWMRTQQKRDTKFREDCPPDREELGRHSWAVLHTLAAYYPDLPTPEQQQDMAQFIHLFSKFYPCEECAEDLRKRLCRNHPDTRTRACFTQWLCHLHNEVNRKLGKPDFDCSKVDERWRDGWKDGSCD
PfM18AAP inh-2 = PfM18AAP inhibition, confirmation. shares compounds with PfM18AAP inh-1. hit rate 28% among 2,400. recombinant PfM18AAP, H-Glu-NHMec fluorogenic cleavage. inhibition, % at 7.35 µM;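 active = mean inhibition over replicate wells above the hit cutoff set for the earlier primary screen, cut at about 29% in these data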
CTSL1 confirm = counter-screen for PFM18AAP inhibitors: confirmation of human cathepsin L inhibitors; shares compounds with PfM18AAP inh-1; purified cathepsin L1, Z-Leu-Arg-MCA fluorescence; inhibition, % at 5.96 µM; 2,400 tested, under 10 active;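 active = average inhibition across replicates above the hit cutoff set in the earlier primary screen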
Of the large screens only hits and unclear results are named; the others gave an inactive call (follow-up assays come after a bar, where shown).

O=[N+]([O-])c1cc(Br)c(O)c(/C=N/Nc2nnnn2-c2cccc3ccccc23)c1	PfM18AAP inh-1 38 (no result: UCH37 DUB inh) | PfM18AAP inh-2 inactive | CTSL1 confirm inactive
CN1CCC2(CC1)N=C(c1ccc(F)cc1)C(=S)N2C(=O)c1ccccc1	PfM18AAP inh-1 33 | PfM18AAP inh-2 inactive | CTSL1 confirm inactive
CNC(=S)n1cnc(N)n1	PfM18AAP inh-1 40 | PfM18AAP inh-2 inactive | CTSL1 confirm inactive
COc1ccccc1NS(=O)(=O)c1cccc(C(=O)NN=C(C)c2ccc3c(c2)OCCO3)c1	none (no result: Rtt109 Vps75, FAS TE block, PfM18AAP inh-1, HDAC3 inhib, ALR inh)
COc1ccc(-n2c(SCC#N)nc3c(sc(=S)n3-c3ccccc3)c2=O)c(OC)c1	PfM18AAP inh-1 35 (no result: ALR inh) | PfM18AAP inh-2 inactive | CTSL1 confirm inactive
CC(=NNc1cccc(C(=O)O)c1)c1ccc2c(c1)Nc1ccccc1S2	none (no result: Rtt109 Vps75, FAS TE block, PfM18AAP inh-1, HDAC3 inhib, ALR inh)
O=C1c2ccccc2CC1Sc1nnc(-c2ccncc2)o1 (stereo unspecified)	PfM18AAP inh-1 46 (no result: ALR inh) | PfM18AAP inh-2 inactive | CTSL1 confirm inactive
O=[N+]([O-])c1cc2c(cc1C=Nn1c(-c3ccccn3)n[nH]c1=S)OCO2	none (no result: Rtt109 Vps75, FAS TE block, PfM18AAP inh-1, HDAC3 inhib, ALR inh)
O=C(CSc1nc2sc3c(c2c(=O)n1-c1ccccc1)CCCC3)NN=Cc1ccc(C(=O)O)cc1	none (no result: Rtt109 Vps75, FAS TE block, PfM18AAP inh-1, HDAC3 inhib, ALR inh)
COc1ccc(NS(=O)(=O)c2cc(NC(=NS(=O)(=O)c3ccccc3)c3ccc(F)cc3)ccc2Cl)cc1	none (no result: Rtt109 Vps75, FAS TE block, PfM18AAP inh-1, HDAC3 inhib, ALR inh)
NNc1nc2ccccc2c(=O)n1Cc1ccccc1	PfM18AAP inh-1 54 | PfM18AAP inh-2 39 | CTSL1 confirm inactive
CCOC(=O)c1c(C)n(C)c2ccc(OC(=O)c3ccc(N4C(=O)CCC4=O)cc3)cc12	PfM18AAP inh-1 57 | PfM18AAP inh-2 inactive | CTSL1 confirm inactive
CCCCCCCC1CC(C(C)=NNC(N)=O)OC1=O (stereo unspecified)	none (no result: Rtt109 Vps75, FAS TE block, PfM18AAP inh-1, HDAC3 inhib, ALR inh)
CC(=NNC(=O)CC(C)C)c1ccc(Cl)c(Cl)c1	none (no result: Rtt109 Vps75, FAS TE block, PfM18AAP inh-1, HDAC3 inhib, ALR inh)
O=C(NN=Cc1ccccc1C(=O)O)c1ccccc1Br	none (no result: Rtt109 Vps75, FAS TE block, PfM18AAP inh-1, HDAC3 inhib, ALR inh)
COc1cc(/C=C(\C#N)C(=O)c2c[nH]c3ccccc23)cc(OC)c1O	PfM18AAP inh-1 36, ALR inh 99 | PfM18AAP inh-2 inactive | CTSL1 confirm inactive
O=C(Nc1ccccc1C(=O)NN=Cc1ccccc1)c1ccco1	none (no result: Rtt109 Vps75, FAS TE block, PfM18AAP inh-1, HDAC3 inhib, ALR inh)
CC(C)C(=O)N(c1ccc2oc(=O)sc2c1)S(=O)(=O)c1cccs1	PfM18AAP inh-1 37 | PfM18AAP inh-2 inactive | CTSL1 confirm inactive
COc1ccc(-n2c(SCC(=O)NCc3ccco3)nc3sc4c(c3c2=O)CCN(C)C4)cc1	PfM18AAP inh-1 34, ALR inh 98 | PfM18AAP inh-2 inactive | CTSL1 confirm inactive
Cc1ccnc(SCC(=O)N2CCN(c3cccc(Cl)c3)CC2)n1	none
N#CC1=C(N)NC(=S)C(C(N)=O)C1c1ccccc1F (stereo unspecified)	PfM18AAP inh-1 46, ALR inh 84 | PfM18AAP inh-2 30 | CTSL1 confirm inactive
Br/C(C=NN1CCN(Cc2ccccc2)CC1)=C/c1ccccc1	none (no result: Rtt109 Vps75, FAS TE block, PfM18AAP inh-1, HDAC3 inhib, ALR inh)
CC(C)N=c1scc(-c2ccco2)n1/N=C/c1ccc(O)c(O)c1	PfM18AAP inh-1 45, ALR inh 99 (no result: UCH37 DUB inh) | PfM18AAP inh-2 49 | CTSL1 confirm inactive
CCCC(=O)Nc1ccc(C(=O)NN=Cc2cccnc2)cc1	none (no result: Rtt109 Vps75, FAS TE block, PfM18AAP inh-1, HDAC3 inhib, ALR inh)
CCN(CC)c1ccc(C=NOCC(=O)Nc2cccc(C)c2)cc1	none (no result: Rtt109 Vps75, FAS TE block, PfM18AAP inh-1, HDAC3 inhib, ALR inh)
COc1ccccc1NC(=S)NCc1cccnc1	none
O=C(NNc1ccccc1[N+](=O)[O-])Nc1cccc(Cl)c1	PfM18AAP inh-1 33 (no result: UCH37 DUB inh) | PfM18AAP inh-2 31 | CTSL1 confirm inactive
CC(CC(=O)Nc1ccc(N(C)C)cc1)=NNC(=O)Cc1csc(N)n1	none (no result: Rtt109 Vps75, FAS TE block, PfM18AAP inh-1, HDAC3 inhib, ALR inh)
O=C1CC(Sc2nnc(-c3ccccc3)o2)C(=O)N1c1ccccc1 (stereo unspecified)	none (no result: ALR inh)
CC(C)C(=O)c1ccc(O)c(O)c1	PfM18AAP inh-1 41, ALR inh 99 | PfM18AAP inh-2 inactive | CTSL1 confirm inactive
O=C(Nc1cccc(Cl)c1)Nc1ccccc1C(=O)O	none (no result: UCH37 DUB inh, HDAC3 inhib)
CCN1CCC2(CC1)C(C#N)=C(N)Oc1c2sc2nc(C)cc(C)c12	PfM18AAP inh-1 33 | PfM18AAP inh-2 inactive | CTSL1 confirm inactive
CCCCNC(=O)ON=C(N)CS(=O)(=O)C(C)(C)C	none (no result: Rtt109 Vps75, FAS TE block, PfM18AAP inh-1, HDAC3 inhib, ALR inh)
O=C(NNc1ccccc1[N+](=O)[O-])Nc1ccc(F)cc1F	PfM18AAP inh-1 40 | PfM18AAP inh-2 inactive | CTSL1 confirm inactive
CCN(CC)CCOC(=O)C1(c2ccccc2)CCCC1	none
C=Cc1ccc2c(c1)N(C)C(=C)S2	PfM18AAP inh-1 47 | PfM18AAP inh-2 inactive | CTSL1 confirm inactive
O=C(Nn1c(O)c(C=C2N=c3ccccc3=N2)sc1=S)c1ccccc1	PfM18AAP inh-1 56 | PfM18AAP inh-2 inactive | CTSL1 confirm inactive
